Data from ChEMBL document CHEMBL4387704, “Design, synthesis and biological evaluation of novel isoindolinone derivatives as potent histone deacetylase inhibitors” (Eur J Med Chem, 2019).
Active and inactive are the calls of the source. The rule behind the calls is not given here.

Experiments:
Histone deacetylase 1 = Histone deacetylase 1 (Homo sapiens, UniProt Q13547); assay: Inhibition of HDAC1 (unknown origin) using Fluor de Lys substrate by fluorescence assay relative to control
K562 = assay: Antiproliferative activity against human K562 assessed as reduction in cell viability measured after 72 hrs using alamar blue based fluorescence method; type: functional; conditions: K562, 72 h
Procedure, shortened: (§1)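 Leukemia lines grown in IMDM with penicillin/streptomycin, HL-60 with 20% FBS and K562 with 10% FBS, at 37 °C, 5% CO2. Cells in 96-well plates exposed to drug for 72 h. Alamar blue (1 mM solution) added for 5–6 h, fluorescence read at 530/590 nm.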

[1] = biological target: Polyamine deacetylase HDAC10 (Homo sapiens, UniProt Q969S8); assay: Inhibition of HDAC10 (unknown origin) using Fluor de Lys substrate by fluorescence assay relative to control
Procedure, shortened: (§2)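 Recombinant HDAC isoform assays run by a contract lab. Compounds in DMSO, 10-dose IC50 mode, 3-fold serial dilution from 50 μM. Duplicate runs; IC50 from curve fitting.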

[2] = Metabolic stability in human liver microsomes assessed as internal clearance at 1 uM preincubated for 10 mins followed by NADPH addition measured upto 60 mins by LC-MS/MS analysis; type: ADME, Microsome; conditions: read-out: CLH
Procedure, shortened: (§3)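 Liver microsomes from male SD rat, dog or human at 0.5 mg/mL in 100 mM potassium phosphate pH 7.4 with 1 μM compound. Prewarmed 37 °C 10 min, started with 1 mM NADPH. Stopped at 0, 5, 10, 20, 40, 60 min with cold methanol containing glibenclamide internal standard; supernatant by LC–MS/MS; T1/2 and CLint derived.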

[3] = Metabolic stability in dog liver microsomes assessed as internal clearance at 1 uM preincubated for 10 mins followed by NADPH addition measured upto 60 mins by LC-MS/MS analysis; type: ADME, Canis lupus familiaris, Microsome; conditions: read-out: CLH; procedure, shortened: as §3
[4] = Metabolic stability in rat liver microsomes assessed as internal clearance at 1 uM preincubated for 10 mins followed by NADPH addition measured upto 60 mins by LC-MS/MS analysis; type: ADME, Microsome; conditions: read-out: CLH; procedure, shortened: as §3
HL-60 = assay: Antiproliferative activity against human HL60 assessed as reduction in cell viability measured after 72 hrs using alamar blue based fluorescence method; type: functional; conditions: HL-60, 72 h; procedure, shortened: as §1
[5] = biological target: Histone deacetylase 5 (Homo sapiens) (UniProt Q9UQL6); assay: Inhibition of HDAC5 (unknown origin) using Fluor de Lys substrate by fluorescence assay relative to control; procedure, shortened: as §2
MCF7 = assay: Antiproliferative activity against human MCF7 assessed as reduction in cell viability measured after 72 hrs using alamar blue based fluorescence method; type: functional; conditions: MCF7, 72 h
Procedure, shortened: (§4)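 HCT116 and MCF-7 grown in McCoy's 5A with 10% FBS and penicillin/streptomycin at 37 °C, 5% CO2. Cells plated in 96-well format and exposed to drug for 72 h. Alamar blue (1 mM solution) added, incubated 5–6 h, fluorescence read at 530/590 nm.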

HCT-116 = assay: Antiproliferative activity against human HCT116 assessed as reduction in cell viability measured after 72 hrs using alamar blue based fluorescence method; type: functional; conditions: HCT-116, 72 h; procedure, shortened: as §4
[6] = Metabolic stability in rat liver microsomes assessed as half life at 1 uM preincubated for 10 mins followed by NADPH addition measured upto 60 mins by LC-MS/MS analysis; type: ADME, Microsome; procedure, shortened: as §3
[7] = biological target: Histone deacetylase 9 (Homo sapiens) (UniProt Q9UKV0); assay: Inhibition of HDAC9 (unknown origin) using Fluor de Lys substrate by fluorescence assay relative to control; procedure, shortened: as §2
[8] = biological target: Histone deacetylase 7 (Homo sapiens) (UniProt Q8WUI4); assay: Inhibition of HDAC7 (unknown origin) using Fluor de Lys substrate by fluorescence assay relative to control; procedure, shortened: as §2
[9] = biological target: Histone deacetylase 4 (Homo sapiens) (UniProt P56524); assay: Inhibition of HDAC4 (unknown origin) using Fluor de Lys substrate by fluorescence assay relative to control; procedure, shortened: as §2
[10] = Metabolic stability in human liver microsomes assessed as half life at 1 uM preincubated for 10 mins followed by NADPH addition measured upto 60 mins by LC-MS/MS analysis; type: ADME, Microsome; procedure, shortened: as §3
Histone deacetylase 11 = Histone deacetylase 11 (Homo sapiens, UniProt Q96DB2); assay: Inhibition of HDAC11 (unknown origin) using Fluor de Lys substrate by fluorescence assay relative to control; procedure, shortened: as §2
[11] = Metabolic stability in dog liver microsomes assessed as half life at 1 uM preincubated for 10 mins followed by NADPH addition measured upto 60 mins by LC-MS/MS analysis; type: ADME, Canis lupus familiaris, Microsome; procedure, shortened: as §3
[12] = biological target: Protein deacetylase HDAC6 (Homo sapiens) (UniProt Q9UBN7); assay: Inhibition of HDAC6 (unknown origin) using Fluor de Lys substrate by fluorescence assay relative to control; procedure, shortened: as §2

Histone deacetylase 1, sequence (Q13547 whole entry): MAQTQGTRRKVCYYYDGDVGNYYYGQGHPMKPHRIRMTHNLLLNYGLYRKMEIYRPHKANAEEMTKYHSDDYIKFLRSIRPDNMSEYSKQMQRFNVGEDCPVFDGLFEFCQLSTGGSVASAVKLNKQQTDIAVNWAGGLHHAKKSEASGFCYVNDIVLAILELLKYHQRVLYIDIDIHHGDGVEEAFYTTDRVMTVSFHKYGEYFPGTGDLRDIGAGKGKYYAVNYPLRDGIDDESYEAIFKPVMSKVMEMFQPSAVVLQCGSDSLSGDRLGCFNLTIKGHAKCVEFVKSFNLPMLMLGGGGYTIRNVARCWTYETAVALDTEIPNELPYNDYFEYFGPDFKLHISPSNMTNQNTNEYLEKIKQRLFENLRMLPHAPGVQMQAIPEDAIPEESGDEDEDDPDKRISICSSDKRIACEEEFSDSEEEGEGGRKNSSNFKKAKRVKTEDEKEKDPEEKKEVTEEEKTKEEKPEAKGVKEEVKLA
Histone deacetylase 11, sequence (Q96DB2 whole entry): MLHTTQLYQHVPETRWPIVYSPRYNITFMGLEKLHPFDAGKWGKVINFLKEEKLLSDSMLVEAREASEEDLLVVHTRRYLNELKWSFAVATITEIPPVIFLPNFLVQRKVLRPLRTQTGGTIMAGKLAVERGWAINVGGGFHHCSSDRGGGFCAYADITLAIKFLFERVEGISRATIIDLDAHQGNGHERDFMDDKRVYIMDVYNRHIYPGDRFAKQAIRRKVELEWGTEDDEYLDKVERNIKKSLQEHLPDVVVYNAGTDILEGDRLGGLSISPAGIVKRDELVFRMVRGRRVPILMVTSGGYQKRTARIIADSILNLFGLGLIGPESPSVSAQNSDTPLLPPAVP
Histone deacetylase 4 (Homo sapiens), sequence (P56524 whole entry): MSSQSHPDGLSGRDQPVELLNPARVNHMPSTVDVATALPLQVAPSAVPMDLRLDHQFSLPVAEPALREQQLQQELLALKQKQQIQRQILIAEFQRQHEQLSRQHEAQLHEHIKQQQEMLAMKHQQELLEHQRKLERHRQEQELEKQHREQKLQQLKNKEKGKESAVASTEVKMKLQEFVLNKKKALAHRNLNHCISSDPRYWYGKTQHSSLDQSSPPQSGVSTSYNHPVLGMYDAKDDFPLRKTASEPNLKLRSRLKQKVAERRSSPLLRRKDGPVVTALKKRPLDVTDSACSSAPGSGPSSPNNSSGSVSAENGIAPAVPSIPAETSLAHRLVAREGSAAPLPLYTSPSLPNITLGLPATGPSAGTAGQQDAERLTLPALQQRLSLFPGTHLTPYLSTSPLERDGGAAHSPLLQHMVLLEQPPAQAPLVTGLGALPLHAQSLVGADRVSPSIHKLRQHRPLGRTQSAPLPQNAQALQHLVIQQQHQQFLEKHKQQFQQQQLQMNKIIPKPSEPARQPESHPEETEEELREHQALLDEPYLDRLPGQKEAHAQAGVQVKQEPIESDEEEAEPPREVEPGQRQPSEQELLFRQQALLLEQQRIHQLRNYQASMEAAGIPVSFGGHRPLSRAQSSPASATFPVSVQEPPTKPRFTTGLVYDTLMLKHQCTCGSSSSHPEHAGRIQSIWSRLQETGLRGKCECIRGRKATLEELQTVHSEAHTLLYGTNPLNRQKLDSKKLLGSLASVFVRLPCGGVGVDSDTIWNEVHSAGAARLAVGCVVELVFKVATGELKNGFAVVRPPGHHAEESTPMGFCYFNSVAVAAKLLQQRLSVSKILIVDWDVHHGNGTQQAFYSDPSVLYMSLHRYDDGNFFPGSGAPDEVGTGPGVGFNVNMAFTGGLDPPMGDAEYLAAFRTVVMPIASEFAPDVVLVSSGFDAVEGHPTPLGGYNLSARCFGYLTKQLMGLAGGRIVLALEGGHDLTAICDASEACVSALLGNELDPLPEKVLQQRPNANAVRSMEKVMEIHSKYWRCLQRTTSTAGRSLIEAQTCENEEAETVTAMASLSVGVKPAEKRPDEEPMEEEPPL
Histone deacetylase 5 (Homo sapiens), sequence (Q9UQL6 whole entry): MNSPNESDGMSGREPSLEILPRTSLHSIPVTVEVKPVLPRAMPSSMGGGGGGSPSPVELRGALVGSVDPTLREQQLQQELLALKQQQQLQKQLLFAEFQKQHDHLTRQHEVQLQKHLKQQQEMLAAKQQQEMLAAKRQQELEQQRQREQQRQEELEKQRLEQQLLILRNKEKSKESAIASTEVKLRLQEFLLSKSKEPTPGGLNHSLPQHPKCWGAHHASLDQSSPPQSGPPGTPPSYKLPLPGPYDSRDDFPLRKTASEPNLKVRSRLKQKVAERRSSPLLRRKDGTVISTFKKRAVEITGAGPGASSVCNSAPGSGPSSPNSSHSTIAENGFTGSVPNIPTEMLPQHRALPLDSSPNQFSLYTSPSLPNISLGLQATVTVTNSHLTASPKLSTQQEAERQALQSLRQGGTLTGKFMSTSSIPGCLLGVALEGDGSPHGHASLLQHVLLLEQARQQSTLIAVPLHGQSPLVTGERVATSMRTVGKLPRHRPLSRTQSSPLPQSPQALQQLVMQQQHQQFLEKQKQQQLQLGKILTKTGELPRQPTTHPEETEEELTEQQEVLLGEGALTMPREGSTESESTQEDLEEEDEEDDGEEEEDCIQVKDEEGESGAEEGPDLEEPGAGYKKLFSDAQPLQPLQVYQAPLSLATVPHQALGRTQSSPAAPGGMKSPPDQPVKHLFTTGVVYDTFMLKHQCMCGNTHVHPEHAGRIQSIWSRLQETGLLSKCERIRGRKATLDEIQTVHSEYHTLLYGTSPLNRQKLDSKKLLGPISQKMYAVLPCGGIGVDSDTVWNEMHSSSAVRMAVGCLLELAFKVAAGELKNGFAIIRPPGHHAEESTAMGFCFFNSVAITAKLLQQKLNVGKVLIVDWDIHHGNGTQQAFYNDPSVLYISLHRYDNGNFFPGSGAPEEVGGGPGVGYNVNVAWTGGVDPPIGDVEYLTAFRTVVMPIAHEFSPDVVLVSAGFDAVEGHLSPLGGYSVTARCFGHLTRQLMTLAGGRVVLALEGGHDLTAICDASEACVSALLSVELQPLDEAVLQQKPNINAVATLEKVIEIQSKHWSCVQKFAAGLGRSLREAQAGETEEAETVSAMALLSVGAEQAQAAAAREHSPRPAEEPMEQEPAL
Histone deacetylase 7 (Homo sapiens), sequence (Q8WUI4 whole entry): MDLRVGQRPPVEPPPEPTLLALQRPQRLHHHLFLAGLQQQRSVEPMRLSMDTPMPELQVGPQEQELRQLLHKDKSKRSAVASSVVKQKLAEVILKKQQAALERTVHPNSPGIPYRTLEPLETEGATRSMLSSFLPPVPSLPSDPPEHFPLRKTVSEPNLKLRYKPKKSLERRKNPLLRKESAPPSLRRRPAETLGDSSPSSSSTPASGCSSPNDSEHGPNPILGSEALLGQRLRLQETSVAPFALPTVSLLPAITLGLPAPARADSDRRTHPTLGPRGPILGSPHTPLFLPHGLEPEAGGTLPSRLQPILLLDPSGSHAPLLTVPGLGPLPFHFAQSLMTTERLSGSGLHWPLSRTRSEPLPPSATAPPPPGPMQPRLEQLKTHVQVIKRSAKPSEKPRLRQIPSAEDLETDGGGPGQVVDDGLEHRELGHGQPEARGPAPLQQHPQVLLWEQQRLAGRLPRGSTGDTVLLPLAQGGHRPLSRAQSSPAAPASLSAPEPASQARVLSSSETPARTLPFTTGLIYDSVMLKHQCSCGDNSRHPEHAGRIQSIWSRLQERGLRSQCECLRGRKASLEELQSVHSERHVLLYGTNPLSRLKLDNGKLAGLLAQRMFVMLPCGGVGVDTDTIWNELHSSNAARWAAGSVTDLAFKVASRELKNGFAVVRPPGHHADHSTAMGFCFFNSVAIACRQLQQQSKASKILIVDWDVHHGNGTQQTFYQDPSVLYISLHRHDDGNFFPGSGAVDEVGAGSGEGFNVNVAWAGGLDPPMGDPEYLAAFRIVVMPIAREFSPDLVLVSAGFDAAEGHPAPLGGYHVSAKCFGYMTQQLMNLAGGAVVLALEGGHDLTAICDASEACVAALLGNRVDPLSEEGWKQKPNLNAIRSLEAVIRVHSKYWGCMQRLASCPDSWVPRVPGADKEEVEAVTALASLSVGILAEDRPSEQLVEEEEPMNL
Polyamine deacetylase HDAC10, sequence (Q969S8 whole entry, canonical isoform): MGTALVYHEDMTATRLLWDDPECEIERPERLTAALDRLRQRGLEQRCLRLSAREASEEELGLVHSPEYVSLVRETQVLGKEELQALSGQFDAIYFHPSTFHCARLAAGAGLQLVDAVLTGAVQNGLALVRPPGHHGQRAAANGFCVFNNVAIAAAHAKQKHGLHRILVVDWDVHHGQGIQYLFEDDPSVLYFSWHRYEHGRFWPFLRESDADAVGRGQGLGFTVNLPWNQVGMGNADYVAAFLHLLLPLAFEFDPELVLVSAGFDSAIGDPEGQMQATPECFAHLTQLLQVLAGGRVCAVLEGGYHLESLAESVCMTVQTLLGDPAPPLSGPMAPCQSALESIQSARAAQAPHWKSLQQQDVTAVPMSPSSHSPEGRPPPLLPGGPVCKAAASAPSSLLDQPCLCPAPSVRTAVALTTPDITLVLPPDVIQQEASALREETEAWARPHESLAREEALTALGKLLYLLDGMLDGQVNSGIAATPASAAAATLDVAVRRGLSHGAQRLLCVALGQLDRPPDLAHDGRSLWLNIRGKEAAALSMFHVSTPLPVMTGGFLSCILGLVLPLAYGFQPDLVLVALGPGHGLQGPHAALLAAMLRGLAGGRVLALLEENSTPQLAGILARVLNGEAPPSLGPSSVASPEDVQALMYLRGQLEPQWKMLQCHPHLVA

SMILES: COc1ccc2c(c1)/C(=C/C(=O)NCc1ccc(C(=O)Nc3ccc(F)cc3N)cc1)NC2=O
- IC50 (Histone deacetylase 1; read-out: IC50): 96.8 nM

SMILES: Nc1cc(F)ccc1NC(=O)c1ccc(CNC(=O)/C=C2\NC(=O)c3ncccc32)cc1
- IC50 (Histone deacetylase 1; read-out: IC50): 8360 nM

SMILES: Nc1ccccc1NC(=O)CCCCCNC(=O)/C=C1\NC(=O)c2ccccc21
- IC50 (Histone deacetylase 1; read-out: IC50): 872 nM

SMILES: Nc1cc(F)ccc1NC(=O)c1ccc(CNC(=O)/C=C/c2cccnc2)cc1 [TUCIDINOSTAT]
- IC50 (K562): 747 nM
- IC50 [1]: 235 nM
- microsomal CLint at 1 µM [2]: 4.98 µL/min/mg
- microsomal CLint at 1 µM [3]: 5.76 µL/min/mg
- microsomal CLint at 1 µM [4]: 10.3 µL/min/mg
- IC50 (HL-60): 1970 nM
- inhibition [5]: inactive
- IC50 (MCF7): 29.1 µM
- IC50 (HCT-116): 1090 nM
- half-life at 1 µM [6]: 190 min
- inhibition [7]: inactive
- inhibition [8]: inactive
- inhibition [9]: inactive
- half-life at 1 µM [10]: 276 min
- IC50 (Histone deacetylase 11): 760 nM
- half-life at 1 µM [11]: 302 min
- inhibition [12]: inactive

SMILES: Nc1ccc(F)cc1NC(=O)c1ccc(CNC(=O)/C=C2\NC(=O)c3ccccc32)cc1
- IC50 (Histone deacetylase 1; read-out: IC50): 70.3 nM

SMILES: Nc1ccccc1NC(=O)c1ccc(CNC(=O)/C=C2\NC(=O)c3ncccc32)cc1
- IC50 (Histone deacetylase 1; read-out: IC50): 758 nM

SMILES: Nc1cc(F)ccc1NC(=O)CCCCCCNC(=O)/C=C1\NC(=O)c2ccccc21
- IC50 (Histone deacetylase 1; read-out: IC50): 1600 nM

SMILES: O=C(/C=C1\NC(=O)c2ccccc21)NCCCCCC(=O)NO
- IC50 (Histone deacetylase 1; read-out: IC50): 57.9 nM

SMILES: Nc1cc(F)ccc1NC(=O)c1ccc(CNC(=O)/C=C2\NC(=O)c3cc(Cl)c(Cl)cc32)cc1
- IC50 (Histone deacetylase 1; read-out: IC50): 489 nM

SMILES: Cc1ccc(NC(=O)c2ccc(CNC(=O)/C=C3\NC(=O)c4ccccc43)cc2)c(N)c1
- IC50 (Histone deacetylase 1; read-out: IC50): 5720 nM

SMILES: Nc1ccccc1NC(=O)c1ccc(CNC(=O)/C=C2\NC(=O)c3ccccc32)cc1
- IC50 (Histone deacetylase 1; read-out: IC50): 65.6 nM
- IC50 (K562): 286 nM
- IC50 (HL-60): 450 nM
- IC50 (MCF7): 20.1 µM
- IC50 (HCT-116): 483 nM

SMILES: Nc1cc(Cl)ccc1NC(=O)c1ccc(CNC(=O)/C=C2\NC(=O)c3ccccc32)cc1
- IC50 (Histone deacetylase 1; read-out: IC50): 466 nM

SMILES: Nc1cc(F)ccc1NC(=O)c1ccc(CNC(=O)/C=C2\NC(=O)c3cccnc32)cc1
- IC50 (Histone deacetylase 1): Not Active

SMILES: Nc1cc(F)ccc1NC(=O)c1ccc(CNC(=O)/C=C2\NC(=O)c3ccc(F)cc32)cc1
- IC50 (Histone deacetylase 1; read-out: IC50): 167 nM

SMILES: Nc1cc(F)ccc1NC(=O)CCCCCNC(=O)/C=C1\NC(=O)c2ccccc21
- IC50 (Histone deacetylase 1; read-out: IC50): 6420 nM

SMILES: Nc1ccccc1NC(=O)CCCCCCNC(=O)/C=C1\NC(=O)c2ccccc21
- IC50 (Histone deacetylase 1; read-out: IC50): 320 nM

SMILES: Nc1cc(F)ccc1NC(=O)c1ccc(CNC(=O)/C=C2\NC(=O)c3ccc(C(F)(F)F)cc32)cc1
- IC50 (Histone deacetylase 1; read-out: IC50): 491 nM
